# In ChEMBL document CHEMBL1155706, “Vertilecanins: new phenopicolinic acid analogues from Verticillium lecanii” (2001):
# Activity calls are given as the source filed them. No cut-off for these calls is given here.
# Experiments:
# [1] = test system: Helicoverpa zea; assay: Antiinsectan activity in Helicoverpa zea at 100 ppm; type: functional, organism-based
# Method in brief: (§1)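 Test material was mixed into the H. zea diet at the stated ppm level (100 or 1500 ppm). Activity was scored as the reduction in weight gain relative to controls.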
# [2] = test system: Bacillus subtilis; assay: Antibacterial activity against Bacillus subtilis ATCC 6051 at 100 ug/disk by standard disk diffusion assay; type: functional
# Method in brief: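 Standard paper-disk diffusion test with 100 μg loaded per disk against B. subtilis ATCC 6051. Read-out is the diameter of the inhibition zone in mm.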
# [3] = test system: Helicoverpa zea; assay: Antiinsectan activity in Helicoverpa zea assessed as reduction in weight gain at 1500 ppm relative to control; type: functional; set-up: scale not given: the % may be the effect or the level left; method in brief: as §1
Structure (SMILES),Activity [1],zone of inhibition at 100 µg/disc ([2]; read-out: IZ) [mm],Activity [3] [%],Activity [2]
COC(=O)CNC(=O)c1ccc([C@H](O)c2ccccc2)cn1,inactive,–,–,–
O=C(O)c1ccc([C@H](O)c2ccccc2)cn1 [VERTILECANIN A],inactive,8,49,–
O=C(O)CCCCCC/C=C/CO,inactive,–,–,inactive
COC(=O)CNC(=O)c1ccc(C(=O)c2ccccc2)cn1,inactive,–,–,–
O=C(O)/C=C/CCCCCCC(=O)O,inactive,–,–,–
COC(=O)c1ccc([C@H](O)c2ccccc2)cn1,inactive,–,–,–
O=C(O)CNC(=O)c1ccc([C@H](O)c2ccccc2)cn1,inactive,–,–,inactive
